Assay results: ChEMBL document CHEMBL3232764, “Influence of the adamantyl moiety on the activity of biphenylacrylohydroxamic acid-based HDAC inhibitors” (Eur J Med Chem, 2014)

Experiments:
HCT-116 = experiment: Antiproliferative activity against human HCT116 cells assessed as growth inhibition after 72 hrs; type: functional, cell-based; details: HCT-116, 72 h
How it was run: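 Log-phase cells seeded in duplicate in 6-well plates; drug added 24 h after seeding. Cells harvested 72 h after drug exposure and counted with a cell counter. IC50 = drug concentration giving 50% reduction in cell number versus untreated control.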

Histone deacetylase 3 = Histone deacetylase 3 (Homo sapiens, UniProt O15379)
Histone deacetylase 4 = Histone deacetylase 4 (Homo sapiens, UniProt P56524); experiment: Inhibition of human HDAC4 using fluorogenic tetrapeptide RHKKAc as substrate
Histone deacetylase 5 = Histone deacetylase 5 (Homo sapiens, UniProt Q9UQL6); experiment: Inhibition of human HDAC5 using fluorogenic tetrapeptide RHKKAc as substrate
Histone deacetylase 8 = target: T1, Histone deacetylase 8 (Homo sapiens, UniProt Q9BY41); experiment: Inhibition of human HDAC8 using fluorogenic tetrapeptide RHKKAc as substrate
T1 sequence (Q9BY41 whole entry): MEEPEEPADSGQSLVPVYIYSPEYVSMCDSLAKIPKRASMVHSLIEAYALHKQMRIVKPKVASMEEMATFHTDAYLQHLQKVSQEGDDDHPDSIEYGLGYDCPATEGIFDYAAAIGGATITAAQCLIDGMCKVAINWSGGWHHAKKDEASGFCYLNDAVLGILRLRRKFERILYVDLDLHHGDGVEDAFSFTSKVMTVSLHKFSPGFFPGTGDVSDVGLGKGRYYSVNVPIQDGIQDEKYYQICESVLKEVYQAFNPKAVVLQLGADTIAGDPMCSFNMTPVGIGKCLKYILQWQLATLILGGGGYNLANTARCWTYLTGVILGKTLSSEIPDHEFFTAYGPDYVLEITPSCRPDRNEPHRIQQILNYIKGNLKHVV

Histone deacetylase 9 = Histone deacetylase 9 (Homo sapiens, UniProt Q9UKV0); experiment: Inhibition of human HDAC9 using fluorogenic tetrapeptide RHKKAc as substrate
[1] = target: T2, Polyamine deacetylase HDAC10 (Homo sapiens, UniProt Q969S8); experiment: Inhibition of human HDAC10 using fluorogenic tetrapeptide RHKKAc as substrate
T2 sequence (Q969S8 whole entry): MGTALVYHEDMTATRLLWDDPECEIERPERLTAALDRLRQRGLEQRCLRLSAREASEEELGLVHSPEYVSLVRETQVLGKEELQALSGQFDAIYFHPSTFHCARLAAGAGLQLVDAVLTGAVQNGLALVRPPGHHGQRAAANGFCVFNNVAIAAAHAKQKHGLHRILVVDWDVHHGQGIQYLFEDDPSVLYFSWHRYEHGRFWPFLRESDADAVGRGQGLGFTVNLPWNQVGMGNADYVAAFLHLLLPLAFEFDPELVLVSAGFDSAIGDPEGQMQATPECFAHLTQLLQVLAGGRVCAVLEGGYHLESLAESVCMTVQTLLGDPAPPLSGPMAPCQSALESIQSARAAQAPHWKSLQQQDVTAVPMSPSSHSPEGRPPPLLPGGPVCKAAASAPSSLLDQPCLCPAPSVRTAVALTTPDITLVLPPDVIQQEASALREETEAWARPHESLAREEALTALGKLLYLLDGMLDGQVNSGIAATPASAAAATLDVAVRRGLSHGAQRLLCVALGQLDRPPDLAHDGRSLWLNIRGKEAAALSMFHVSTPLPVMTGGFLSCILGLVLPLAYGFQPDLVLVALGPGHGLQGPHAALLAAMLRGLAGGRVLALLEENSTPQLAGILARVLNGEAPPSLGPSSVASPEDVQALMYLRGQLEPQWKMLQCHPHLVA

Histone deacetylase 11 = target: T3, Histone deacetylase 11 (Homo sapiens, UniProt Q96DB2); experiment: Inhibition of human HDAC11 using fluorogenic tetrapeptide RHKKAc as substrate
T3 sequence (Q96DB2 whole entry): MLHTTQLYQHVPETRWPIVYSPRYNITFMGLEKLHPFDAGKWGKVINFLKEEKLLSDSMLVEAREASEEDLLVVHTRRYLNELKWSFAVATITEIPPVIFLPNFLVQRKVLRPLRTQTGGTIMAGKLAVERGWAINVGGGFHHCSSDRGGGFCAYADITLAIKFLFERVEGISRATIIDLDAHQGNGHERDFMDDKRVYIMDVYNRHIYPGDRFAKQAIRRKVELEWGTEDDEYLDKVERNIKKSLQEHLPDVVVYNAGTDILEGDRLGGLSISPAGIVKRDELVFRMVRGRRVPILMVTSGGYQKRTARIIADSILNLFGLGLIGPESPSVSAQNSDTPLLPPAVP

IGROV-1 = experiment: Induction of apoptosis in human IGROV1 cells at IC80 after 72 hrs by TUNEL and flow cytometry analysis (reference value: 4%); type: functional

Histone deacetylase 5, sequence (Q9UQL6 whole entry): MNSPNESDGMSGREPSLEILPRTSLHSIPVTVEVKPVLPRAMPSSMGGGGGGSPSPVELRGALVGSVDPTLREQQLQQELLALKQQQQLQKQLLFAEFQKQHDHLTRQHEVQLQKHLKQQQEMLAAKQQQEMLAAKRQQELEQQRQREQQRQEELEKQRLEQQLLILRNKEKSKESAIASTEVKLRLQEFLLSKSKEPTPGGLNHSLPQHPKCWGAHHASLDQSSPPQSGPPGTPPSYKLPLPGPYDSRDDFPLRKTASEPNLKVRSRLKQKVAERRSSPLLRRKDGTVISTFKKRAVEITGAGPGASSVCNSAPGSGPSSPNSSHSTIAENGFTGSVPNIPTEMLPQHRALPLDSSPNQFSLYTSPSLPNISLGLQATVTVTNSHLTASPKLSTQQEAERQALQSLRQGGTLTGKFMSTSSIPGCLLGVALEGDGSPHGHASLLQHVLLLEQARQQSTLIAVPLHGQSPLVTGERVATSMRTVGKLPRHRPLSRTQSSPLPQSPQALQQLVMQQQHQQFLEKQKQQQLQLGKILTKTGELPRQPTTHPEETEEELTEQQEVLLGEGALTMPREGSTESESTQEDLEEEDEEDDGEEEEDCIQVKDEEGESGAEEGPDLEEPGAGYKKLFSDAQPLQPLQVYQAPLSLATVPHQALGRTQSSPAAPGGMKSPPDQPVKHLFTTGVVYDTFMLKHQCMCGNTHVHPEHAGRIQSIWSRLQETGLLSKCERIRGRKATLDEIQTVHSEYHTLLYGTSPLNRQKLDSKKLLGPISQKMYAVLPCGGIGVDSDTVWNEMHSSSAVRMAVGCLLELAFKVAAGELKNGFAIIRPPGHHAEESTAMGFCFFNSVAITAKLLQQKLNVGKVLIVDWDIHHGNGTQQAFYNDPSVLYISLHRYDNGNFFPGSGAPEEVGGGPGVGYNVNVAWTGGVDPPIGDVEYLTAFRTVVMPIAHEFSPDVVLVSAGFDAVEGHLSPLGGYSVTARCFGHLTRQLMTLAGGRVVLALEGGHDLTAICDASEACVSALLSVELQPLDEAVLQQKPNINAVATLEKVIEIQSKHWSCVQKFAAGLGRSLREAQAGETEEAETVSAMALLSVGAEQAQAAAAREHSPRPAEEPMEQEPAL
Histone deacetylase 4, sequence (P56524 whole entry): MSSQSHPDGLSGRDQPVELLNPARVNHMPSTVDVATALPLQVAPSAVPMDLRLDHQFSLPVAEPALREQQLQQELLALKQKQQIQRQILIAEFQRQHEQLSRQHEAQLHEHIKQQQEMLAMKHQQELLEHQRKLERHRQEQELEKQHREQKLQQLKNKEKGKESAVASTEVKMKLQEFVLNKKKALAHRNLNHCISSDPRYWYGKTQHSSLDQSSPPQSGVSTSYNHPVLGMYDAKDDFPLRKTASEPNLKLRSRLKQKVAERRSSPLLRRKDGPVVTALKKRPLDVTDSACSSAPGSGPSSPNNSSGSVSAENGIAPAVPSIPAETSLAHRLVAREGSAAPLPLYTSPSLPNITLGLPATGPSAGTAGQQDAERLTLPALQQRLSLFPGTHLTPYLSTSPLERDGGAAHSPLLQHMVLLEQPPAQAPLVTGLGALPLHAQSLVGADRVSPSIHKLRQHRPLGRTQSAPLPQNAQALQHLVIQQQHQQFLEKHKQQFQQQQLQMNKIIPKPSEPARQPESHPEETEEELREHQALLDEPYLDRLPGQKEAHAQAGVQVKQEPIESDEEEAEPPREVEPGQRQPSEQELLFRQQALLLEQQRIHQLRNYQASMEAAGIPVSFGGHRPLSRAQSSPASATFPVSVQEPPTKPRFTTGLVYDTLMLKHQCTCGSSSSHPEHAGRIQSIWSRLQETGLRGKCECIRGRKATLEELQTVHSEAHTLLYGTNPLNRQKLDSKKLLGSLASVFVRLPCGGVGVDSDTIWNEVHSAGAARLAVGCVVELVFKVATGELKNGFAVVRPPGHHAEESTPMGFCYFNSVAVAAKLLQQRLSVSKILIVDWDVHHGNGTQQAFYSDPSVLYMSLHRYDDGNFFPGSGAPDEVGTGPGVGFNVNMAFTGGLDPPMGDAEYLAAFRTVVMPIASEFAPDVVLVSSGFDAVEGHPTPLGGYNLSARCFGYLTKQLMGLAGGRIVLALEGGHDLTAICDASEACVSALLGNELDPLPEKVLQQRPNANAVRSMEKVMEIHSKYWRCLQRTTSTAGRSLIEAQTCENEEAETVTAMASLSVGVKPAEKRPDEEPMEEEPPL
Histone deacetylase 3, sequence (O15379 whole entry): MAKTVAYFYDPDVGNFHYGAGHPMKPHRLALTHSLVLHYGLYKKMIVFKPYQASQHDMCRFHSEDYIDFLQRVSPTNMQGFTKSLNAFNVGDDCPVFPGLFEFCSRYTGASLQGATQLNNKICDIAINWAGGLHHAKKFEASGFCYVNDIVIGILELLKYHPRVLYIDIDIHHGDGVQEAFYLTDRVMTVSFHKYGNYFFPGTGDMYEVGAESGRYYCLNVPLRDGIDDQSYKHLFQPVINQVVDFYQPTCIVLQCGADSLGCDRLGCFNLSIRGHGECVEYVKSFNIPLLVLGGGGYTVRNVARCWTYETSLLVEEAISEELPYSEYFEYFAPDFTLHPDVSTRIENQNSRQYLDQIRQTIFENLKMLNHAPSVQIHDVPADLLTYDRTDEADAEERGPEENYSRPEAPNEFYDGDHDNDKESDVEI
Histone deacetylase 9, sequence (Q9UKV0 whole entry): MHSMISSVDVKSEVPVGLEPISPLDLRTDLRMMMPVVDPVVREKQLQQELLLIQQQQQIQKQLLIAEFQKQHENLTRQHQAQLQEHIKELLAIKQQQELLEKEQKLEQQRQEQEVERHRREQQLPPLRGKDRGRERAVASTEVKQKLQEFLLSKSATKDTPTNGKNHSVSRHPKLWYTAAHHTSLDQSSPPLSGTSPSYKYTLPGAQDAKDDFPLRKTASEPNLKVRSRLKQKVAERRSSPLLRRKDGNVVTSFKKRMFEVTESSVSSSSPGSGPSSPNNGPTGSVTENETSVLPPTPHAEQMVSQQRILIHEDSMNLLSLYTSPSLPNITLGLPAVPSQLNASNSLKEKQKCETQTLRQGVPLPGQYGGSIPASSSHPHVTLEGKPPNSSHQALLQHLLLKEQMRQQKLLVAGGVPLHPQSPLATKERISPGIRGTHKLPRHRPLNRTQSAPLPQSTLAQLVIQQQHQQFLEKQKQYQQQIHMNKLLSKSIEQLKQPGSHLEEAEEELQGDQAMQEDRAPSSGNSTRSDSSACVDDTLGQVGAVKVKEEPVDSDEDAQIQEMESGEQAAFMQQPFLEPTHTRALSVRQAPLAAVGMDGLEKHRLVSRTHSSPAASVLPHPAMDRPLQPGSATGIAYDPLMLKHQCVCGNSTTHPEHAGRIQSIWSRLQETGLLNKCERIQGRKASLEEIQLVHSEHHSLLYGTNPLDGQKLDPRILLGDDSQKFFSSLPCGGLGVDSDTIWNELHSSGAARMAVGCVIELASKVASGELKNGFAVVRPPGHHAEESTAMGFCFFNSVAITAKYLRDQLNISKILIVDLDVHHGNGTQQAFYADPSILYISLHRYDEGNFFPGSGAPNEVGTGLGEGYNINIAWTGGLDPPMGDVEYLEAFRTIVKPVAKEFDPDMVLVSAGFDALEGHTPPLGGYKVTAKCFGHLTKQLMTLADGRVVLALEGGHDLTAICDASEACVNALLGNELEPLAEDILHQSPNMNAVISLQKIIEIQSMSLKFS

Row | IC50 (HCT-116) | IC50 (Histone deacetylase 3) | IC50 (Histone deacetylase 4) | IC50 (Histone deacetylase 5) | IC50 (Histone deacetylase 8) | IC50 (Histone deacetylase 9) | IC50 [1] | IC50 (Histone deacetylase 11) | Compound | Activity (IGROV-1)
1 | 1.8 µM | > 100 µM | > 100 µM | > 100 µM | 30.6 µM | > 100 µM | > 100 µM | 38.1 µM | COc1ccc(-c2ccc(/C=C/C=C/C(=O)NO)cc2)cc1C12CC3CC(CC(C3)C1)C2 | 52%
2 | 2.4 µM | > 100 µM | > 100 µM | > 100 µM | 1.56 µM | > 100 µM | > 100 µM | > 100 µM | COc1ccc(-c2ccc(/C=C/C=C/C(=O)NO)cc2)cc1 | 91%
